Laboratory results taken from ChEMBL document CHEMBL1933002, “Development and characterization of improved β-lactone-based anti-virulence drugs targeting ClpP” (Bioorg Med Chem, 2012).
Calls of active or inactive are those of the source. No cut-off for these calls is given here.

What was measured:
Staphylococcus aureus [1] = experiment: Antivirulence activity against Staphylococcus aureus NCTC 8325-4 in sheep RBC assessed as inhibition of hemolysis in agar plate by measuring hemolysin level after overnight incubation by serial dilution agar plate assay; type: functional, organism-based
Procedure, shortened: (§1)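 S. aureus NCTC 8325 inoculated onto 5.5 mm card discs on 5% sheep blood agar plates, together with serial dilutions of β-lactone in DMSO, and incubated overnight at 37 °C. Hemolysis zones were measured and normalized to the DMSO control. Compound stocks were kept in DMSO at -20 °C.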

[2] = Cytotoxicity against mouse NIH/3T3 cells assessed as cell viability at 200 to 1000 uM after 24 hrs by MTT assay; type: cell-based, NIH3T3; settings: read-out: Activity
Procedure, shortened: (§2)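 NIH3T3 cells in DMEM (4 mM glutamine) + 10% FCS, plated at 1.5×10^3/well and cultured 24 h to 30-40% confluence. Lactones diluted 1:100 from DMSO stocks into fresh medium; cells exposed 24 h. MTT (5 mg/ml stock) added for 2 h, cells lysed in DMSO, OD at 570 nm with 630 nm background subtraction.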

Staphylococcus aureus [3] = experiment: Growth inhibition of Staphylococcus aureus NCTC 8325 at 1 mM after 9 hrs; type: functional, organism-based
Procedure, shortened: (§3)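 Overnight cultures diluted 1:100 in LB (P. aeruginosa, E. coli) or BHB (S. aureus, S. epidermidis, E. faecalis). 100 µL treated with 1 µL of 100 mM lactone stock or DMSO control. Shaken in 96-well plates for 9 h at 37 °C, then OD600 read. Triplicates.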

Staphylococcus aureus [4] = experiment: Antivirulence activity against Staphylococcus aureus NCTC 8325-4 in sheep RBC assessed as inhibition of hemolysis in liquid medium by measuring hemolysin level after overnight incubation by spent culture supernatant assay
[5] = tested on: Staphylococcus epidermidis; experiment: Growth inhibition of Staphylococcus epidermidis RP62A at 1 mM after 9 hrs; type: functional; procedure, shortened: as §3
NIH3T3 [6] = experiment: Cytotoxicity against mouse NIH/3T3 cells assessed as cell viability up to 1 mM after 24 hrs by MTT assay; type: cell-based; settings: nih3t3, 24 h; procedure, shortened: as §2
[7] = biological target: T1, ATP-dependent Clp protease proteolytic subunit (Staphylococcus aureus (strain NCTC 8325)) (UniProt Q2G036); experiment: Inhibition of recombinant Staphylococcus aureus NCTC 8325 peptidase activity of clpP expressed in Escherichia coli BL21 at 10 to 40 uM after 10 mins using SLY-AMC as substrate by fluorescence assay
T1 sequence (whole entry): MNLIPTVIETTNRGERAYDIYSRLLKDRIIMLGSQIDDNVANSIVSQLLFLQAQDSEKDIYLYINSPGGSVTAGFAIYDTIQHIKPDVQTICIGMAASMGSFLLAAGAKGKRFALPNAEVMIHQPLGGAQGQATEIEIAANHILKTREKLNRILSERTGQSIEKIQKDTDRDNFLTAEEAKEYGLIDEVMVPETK
Procedure, shortened: (§4)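 Recombinant S. aureus ClpP (Strep-tag purified from E. coli BL21), 2 µg, preincubated 10 min at room temperature with lactone or DMSO in 50 mM MES, 100 mM KCl, pH 7.0. SLY-AMC added at 0.2 mM final, 2% DMSO final. Fluorescence read at ex 340/em 450 nm. At least triplicates; EC50 from curve fitting.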

[8] = biological target: T1, ATP-dependent Clp protease proteolytic subunit (Staphylococcus aureus (strain NCTC 8325)); experiment: Displacement of U1P from clpP in live Staphylococcus aureus NCTC 8325 cells after 1 hr using rhodamine-azide by SDS PAGE fluorescence analysis
HaCaT = experiment: Cytotoxicity against human HaCaT cells assessed as cell viability after 24 hrs by MTT assay; type: cell-based
Procedure, shortened: (§5)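 MTT read-out after 24 h exposure. NIH3T3 grown in DMEM (4 mM glutamine) + 10% FCS and plated at 1.5×10^3/well; HaCat grown in calcium-free DMEM (2 mM glutamine) + 10% dialyzed FCS and plated at 4.5×10^3/well. Cells cultured 24 h to 30-40% confluence. Lactones diluted 1:100 from DMSO stocks into fresh medium. MTT added for 2 h, formazan dissolved in DMSO, OD 570 nm minus 630 nm.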

Pseudomonas aeruginosa = experiment: Growth inhibition of Pseudomonas aeruginosa PAO1 at 1 mM after 9 hrs; type: functional, organism-based; procedure, shortened: as §3
[9] = biological target: T2, ATP-dependent Clp protease proteolytic subunit (Staphylococcus aureus (strain NCTC 8325), UniProt Q2G036); experiment: Inhibition of recombinant Staphylococcus aureus NCTC 8325 peptidase activity of clpP expressed in Escherichia coli BL21 after 10 mins using SLY-AMC as substrate by fluorescence assay; procedure, shortened: as §4
T2 sequence (Q2G036 whole entry): T1 sequence (whole entry)

Escherichia coli = experiment: Growth inhibition of Escherichia coli K-12 at 1 mM after 9 hrs; type: functional, organism-based; procedure, shortened: as §3
Enterococcus faecalis = experiment: Growth inhibition of Enterococcus faecalis OG1RF at 1 mM after 9 hrs; type: functional; procedure, shortened: as §3
Staphylococcus aureus [10] = experiment: Antivirulence activity against Staphylococcus aureus NCTC 8325-4 in sheep RBC assessed as inhibition of hemolysis in blood agar plate by measuring hemolysin level after overnight incubation by serial dilution agar plate assay; type: functional, organism-based; procedure, shortened: as §1
[11] = biological target: T1, ATP-dependent Clp protease proteolytic subunit (Staphylococcus aureus (strain NCTC 8325)); experiment: Inhibition of recombinant Staphylococcus aureus NCTC 8325 peptidase activity of clpP expressed in Escherichia coli BL21 at 200 to 800 uM after 10 mins using SLY-AMC as substrate by fluorescence assay; procedure, shortened: as §4
Staphylococcus aureus [12] = experiment: Antivirulence activity against Staphylococcus aureus NCTC 8325 in sheep RBC assessed as inhibition of hemolysis in blood agar plate at 100 uM by measuring hemolysin level after overnight incubation by serial dilution agar plate assay
NIH3T3 [13] = experiment: Cytotoxicity against mouse NIH/3T3 cells assessed as cell viability after 24 hrs by MTT assay; type: cell-based; settings: NIH3T3, 24 h; procedure, shortened: as §5
Staphylococcus aureus [14] = experiment: Antivirulence activity against Staphylococcus aureus NCTC 8325-4 in sheep RBC assessed as inhibition of hemolysis in liquid medium by measuring hemolysin level at 100 uM after overnight incubation by spent culture supernatant assay relative to control

Structure (SMILES)	ED50 (Staphylococcus aureus [1]) [nmol]	EC50 (Staphylococcus aureus [4]) [µM]	inhibition [7] [%]	Activity [8]	EC50 (HaCaT) [µM]	EC50 [9] [µM]	Activity (Staphylococcus aureus [10])	inhibition [11]	Activity (Staphylococcus aureus [12])	other results
C=CCCCCCCC[C@H]1C(=O)O[C@@H]1CCc1ccccc1 (racemic)	7	11	30	Active	91	3.4	–	–	–	viability at 24 h, up to 1000 µM [2]: 80%; growth inhibition (GI) (Staphylococcus aureus [3]): inactive; growth inhibition (GI) [5]: inactive; Activity (NIH3T3 [6]): Non-toxic; growth inhibition (GI) (Pseudomonas aeruginosa): inactive; growth inhibition (GI) (Escherichia coli): inactive; growth inhibition (GI) (Enterococcus faecalis): inactive
C=CCCCCCCCC[C@H]1OC(=O)[C@@H]1CCCCCCCCCNC(=O)OC(C)(C)C (racemic)	–	–	–	–	–	–	inactive	inactive	inactive	–
CCCCCCCCCCCC[C@H]1C(=O)O[C@@H]1CCc1ccccc1 (racemic)	–	–	–	–	–	–	inactive	inactive	inactive	–
C=CCCCCCCC[C@H]1C(=O)O[C@@H]1CCc1cccnc1 (racemic)	15	43	–	Active	75	4.5	–	–	–	EC50 (NIH3T3 [13]): 50 µM
C=CCCCCCCC[C@H]1C(=O)O[C@@H]1CCCCCNC(=O)c1ccc(N(C)C)cc1 (racemic)	–	–	70	Active	–	5.4	inactive	–	–	inhibition at 100 µM (Staphylococcus aureus [14]): 20%
C=CCCCCCCC[C@H]1C(=O)O[C@@H]1CCCCCCCCCCCNC(=O)OC(C)(C)C (racemic)	–	–	–	–	–	–	inactive	inactive	inactive	–
